{"source": "paper PMC11408085", "about": "(Biochemistry, 2024)", "molecules": {"B1": {"name": "IYD from Haliscomenobacter hydrossis (Haliscomenobacter hydrossis DSM 1100) (protein)", "chain": "MKQKPAFIPYAGAQFEPEEMLSKSAEYYQFMDHRRTVREFSNRAIPLEVIENIVMTASTAPSGAHKQPWTFVVVSDPQIKAKIRQAAEKEEFESYNGRMSNEWLEDLQPFGTDWHKPFLEIAPYLIVVFRKAYDVLPDGTQRKNYYVQESVGIACGFLLAAIHQAGLVALTHTPSPMNFLQKILQRPENERPFLLVPVGYPAEGAMVPDLQRKDKAAVMVVY"}}, "key": {"[1]": {"molecular_target": "T1, IYD from Haliscomenobacter hydrossis (Haliscomenobacter hydrossis, UniProt F4KU78)", "T1 sequence (F4KU78 1-222)": "B1 chain", "test": "biochemical", "assay_type": "binding"}, "[2]": {"molecular_target": "T1, IYD from Haliscomenobacter hydrossis", "test": "Catalytic deiodination", "assay_type": "biochemical", "conditions": "for Km / kcat (s^−1) × 10^−2: deiodination, 100 mM potassium phosphate pH 7.4, 25 °C"}, "[3]": {"molecular_target": "T1, IYD from Haliscomenobacter hydrossis", "conditions": "for fold change in t1/2: relative to IYD without ligand (10 min); for fold increase in t1/2: O2N ligands, relative to IYD without ligand; for protection of IYD against trypsin: fluorinated ligands, saturating concentration"}, "[4]": {"molecular_target": "T2, E91K/K116E variant of IYD (Haliscomenobacter hydrossis, UniProt F4KU78, E91K/K116E)", "test": "Affinity of ligands to E91K/K116E variant of IYD", "assay_type": "binding"}, "[5]": {"molecular_target": "T2, E91K/K116E variant of IYD", "test": "Catalytic dehalogenation by E91K/K116E variant of IYD", "assay_type": "biochemical"}, "[6]": {"molecular_target": "T2, E91K/K116E variant of IYD", "test": "Limited proteolysis of E91K/K116E variant of IYD by trypsin", "conditions": "relative to absence of ligands"}, "[7]": {"molecular_target": "T3, trypsin from bovine pancreas (Bos taurus, UniProt P00760)", "T3 sequence (P00760 24-246)": "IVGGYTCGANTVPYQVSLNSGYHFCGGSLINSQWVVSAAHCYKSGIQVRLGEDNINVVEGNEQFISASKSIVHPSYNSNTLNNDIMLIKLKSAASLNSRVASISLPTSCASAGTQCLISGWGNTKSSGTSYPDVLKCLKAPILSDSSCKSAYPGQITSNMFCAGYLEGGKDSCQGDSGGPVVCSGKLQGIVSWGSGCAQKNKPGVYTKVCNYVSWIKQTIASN", "test": "Potential inhibition of trypsin by ligands of IYD", "assay_type": "biochemical", "conditions": "DL-BAPNA as substrate; for inhibition of trypsin: ligand at concentration saturating IYD", "procedure,_shortened": "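4-Nitroaniline formation read at 405 nm (ε = 9920 M⁻¹cm⁻¹) every 15 s for 5 min. Rate taken by linear regression over the first 2 min. Repeated independently twice.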"}, "[8]": {"molecular_target": "T1, IYD from Haliscomenobacter hydrossis", "conditions": "IYD with FMNox; ref Kozyryev et al.[26]; cited from earlier work"}, "[9]": {"molecular_target": "T1, IYD from Haliscomenobacter hydrossis", "conditions": "deiodination; ref Kozyryev et al.[26]; cited from earlier work"}, "[10]": {"molecular_target": "T1, IYD from Haliscomenobacter hydrossis", "assay_type": "biochemical", "conditions": "equimolar concentrations of substrate, anaerobic"}, "[11]": {"molecular_target": "T1, IYD from Haliscomenobacter hydrossis", "test": "Redox titration of IYD in the presence of substrate analogues", "conditions": "for two-electron potential of IYD: in presence of ligand, −200 mV in absence of ligands; for formation of FMNsq during reductive titration: saturating ligand, anaerobic, pH 7.4, 25 °C"}, "Catalytic deiodination [12]": {"substrate": "N[C@H](Cc1ccc(O)c(I)c1)C(=O)O", "test": "Catalytic deiodination", "assay_type": "biochemical, Haliscomenobacter hydrossis", "conditions": "other: deiodination, 100 mM potassium phosphate pH 7.4, 25 °C"}, "Catalytic deiodination [13]": {"substrate": "O=C(O)[C@@H](O)Cc1ccc(O)c(I)c1", "test": "Catalytic deiodination", "assay_type": "biochemical, Haliscomenobacter hydrossis", "conditions": "other: deiodination, 100 mM potassium phosphate pH 7.4, 25 °C"}, "[14]": {"conditions": "IYD with FMNox, 110 mM potassium phosphate pH 7.4, 25 °C"}}, "note": "Where two headings read alike, the source gives them in different places.", "data": [{"molecule": "O=C(O)[C@@H](O)Cc1ccc(O)c(I)c1", "note": "[I-HPLA, (S)-3-(4-hydroxy-3-iodophenyl)lactic acid]", "values": [{"measurement": "Kd", "setting": "[1]", "result": "> 3000", "unit": "µM"}]}, {"molecule": "NCCc1ccc(O)c(I)c1", "note": "[I-tyramine]", "values": [{"measurement": "Kd", "setting": "[1]; [14]", "result": "99 ± 10", "unit": "µM"}, {"measurement": "decrease in kcat for dehalogenation relative to I-Tyr", "setting": "[2]", "result": "more than 30 fold"}, {"measurement": "decrease in kcat/Km of dehalogenation relative to I-Tyr", "setting": "[2]", "result": "more than 900 fold"}, {"measurement": "Km", "setting": "[2]", "result": "1470 ± 450", "unit": "µM"}, {"measurement": "kcat (s^−1) × 10^−2", "setting": "[2]", "result": "1.8 ± 0.3", "unit": "s^−1 × 10^−2"}, {"measurement": "fold change in t1/2", "setting": "[3]", "result": 2.7}]}, {"molecule": "N[C@@H](Cc1ccc(O)c(I)c1)C(=O)O", "note": "[I-Tyr, L-3-iodotyrosine, reference compound]", "values": [{"measurement": "Kd", "setting": "[4]", "result": "85 ± 14", "unit": "µM"}, {"measurement": "catalytic dehalogenation", "setting": "[5]", "result": "No catalytic dehalogenation could be detected"}, {"measurement": "fold change in t1/2", "setting": "[3]", "result": 2.2}, {"measurement": "protection of variant from trypsin", "setting": "[6]", "result": "over a twofold protection"}, {"measurement": "inhibition of trypsin", "setting": "[7]", "result": "not due to general inhibition of trypsin"}, {"measurement": "Kd", "setting": "[8]", "result": "5.7 ± 0.4", "unit": "µM"}, {"measurement": "Km", "setting": "[9]", "result": "49 ± 10", "unit": "µM"}, {"measurement": "kcat (s^−1) × 10^−2", "setting": "[9]", "result": "60 ± 0.5", "unit": "s^−1 × 10^−2"}]}, {"molecule": "NC(=O)C(N)Cc1ccc(O)c(I)c1", "note": "(stereo not shown) [I-tyrosinamide]", "values": [{"measurement": "Kd", "setting": "[1]; [14]", "result": "7 ± 0.2", "unit": "µM"}, {"measurement": "decrease in kcat for dehalogenation relative to I-Tyr", "setting": "[2]", "result": "more than 30 fold"}, {"measurement": "decrease in kcat/Km of dehalogenation relative to I-Tyr", "setting": "[2]", "result": "more than 900 fold"}, {"measurement": "Km", "setting": "[2]", "result": "2410 ± 410", "unit": "µM"}, {"measurement": "kcat (s^−1) × 10^−2", "setting": "[2]", "result": "1.7 ± 0.2", "unit": "s^−1 × 10^−2"}, {"measurement": "fold change in t1/2", "setting": "[3]", "result": 2.7}]}, {"molecule": "NCCc1ccc(O)c([N+](=O)[O-])c1", "note": "[O2N-tyramine]", "values": [{"measurement": "weakening of binding relative to O2N-Tyr", "setting": "[1]; IYD with FMNox", "result": 70, "unit": "fold"}, {"measurement": "Kd", "setting": "[1]; [14]", "result": "280 ± 10", "unit": "µM"}, {"measurement": "fold increase in t1/2", "setting": "[3]", "result": 2.7}, {"measurement": "ability to oxidize reduced IYD (FMNhq)", "setting": "[10]", "result": "capable of oxidizing FMNhq to regenerate the initial FMNox spectrum"}]}, {"molecule": "N[C@H](Cc1ccc(O)c(I)c1)C(=O)O", "note": "[D-I-Tyr, D-3-iodotyrosine]", "values": [{"measurement": "Kd", "setting": "[1]", "result": "270 ± 15", "unit": "µM"}, {"measurement": "Kd", "setting": "[4]", "result": "200 ± 30", "unit": "µM"}, {"measurement": "catalytic dehalogenation", "setting": "[5]", "result": "No catalytic dehalogenation could be detected"}, {"measurement": "fold change in t1/2", "setting": "[3]", "result": 0.62}, {"measurement": "protection of variant from trypsin", "setting": "[6]", "result": "over a twofold protection"}, {"measurement": "inhibition of trypsin", "setting": "[7]", "result": "mild inhibitor of trypsin"}]}, {"molecule": "NCCc1ccc(O)c(F)c1", "note": "[F-tyramine]", "values": [{"measurement": "Kd", "setting": "[1]; [14]", "result": "730 ± 140", "unit": "µM"}, {"measurement": "protection of IYD against trypsin", "setting": "[3]", "result": "protected IYD against trypsin"}, {"measurement": "inhibition of trypsin", "setting": "[7]", "result": "inhibited trypsin"}, {"measurement": "two-electron potential of IYD", "setting": "[11]", "result": "−225", "unit": "mV"}, {"measurement": "formation of FMNsq during reductive titration", "setting": "[11]", "result": "not detected"}]}, {"molecule": "O=C(O)[C@@H](O)Cc1ccc(O)c([N+](=O)[O-])c1", "note": "[O2N-HPLA, (S)-3-(4-hydroxy-3-nitrophenyl)lactic acid]", "values": [{"measurement": "Kd", "setting": "[1]", "result": "180 ± 4", "unit": "µM"}, {"measurement": "fold increase in t1/2", "setting": "[3]", "result": 2.1}, {"measurement": "inhibition of trypsin catalysis", "setting": "[7]; ligand at twice its Kd value", "result": "no more than 25%"}, {"measurement": "ability to oxidize reduced IYD (FMNhq)", "setting": "[10]", "result": "capable of oxidizing FMNhq to regenerate the initial FMNox spectrum"}]}, {"molecule": "NC(=O)[C@@H](N)Cc1ccc(O)c([N+](=O)[O-])c1", "note": "[O2N-tyrosinamide]", "values": [{"measurement": "Kd", "setting": "[1]; [14]", "result": "2.4 ± 0.1", "unit": "µM"}, {"measurement": "fold increase in t1/2", "setting": "[3]", "result": 3.0}, {"measurement": "inhibition of trypsin", "setting": "[7]", "result": "not the consequence of a general inhibition of trypsin"}, {"measurement": "ability to oxidize reduced IYD (FMNhq)", "setting": "[10]", "result": "capable of oxidizing FMNhq to regenerate the initial FMNox spectrum"}]}, {"molecule": "NC(=O)[C@@H](N)Cc1ccc(O)c(F)c1", "note": "[F-tyrosinamide]", "values": [{"measurement": "Kd", "setting": "[1]; [14]", "result": "77 ± 3", "unit": "µM"}, {"measurement": "protection of IYD against trypsin", "setting": "[3]", "result": "protected IYD against trypsin"}, {"measurement": "two-electron potential of IYD", "setting": "[11]", "result": "−236", "unit": "mV"}, {"measurement": "formation of FMNsq during reductive titration", "setting": "[11]", "result": "not detected"}]}, {"molecule": "N[C@@H](Cc1ccc(O)c(F)c1)C(=O)O", "note": "[F-Tyr, L-3-fluorotyrosine, reference compound]", "values": [{"measurement": "Kd", "setting": "[1]", "result": "97 ± 3", "unit": "µM"}, {"measurement": "decrease in affinity relative to I-Tyr", "setting": "[1]; IYD with FMNox", "result": "more than 10 fold"}, {"measurement": "formation of FMNsq during reductive titration", "setting": "[11]", "result": "consistent with the neutral form of FMNsq"}]}, {"molecule": "O=C(O)CCc1ccc(O)c(I)c1", "note": "[I-HPPA, 3-(4-hydroxy-3-iodophenyl)propanoic acid]", "values": [{"measurement": "Kd", "setting": "[1]", "result": "> 4000", "unit": "µM"}, {"measurement": "decrease in affinity relative to I-Tyr", "setting": "[1]; IYD with FMNox", "result": "at least 700 fold"}, {"measurement": "kcat (s^−1) × 10^−2", "setting": "[2]", "result": "<9.3 × 10^−3^e s^−1 × 10^−2"}, {"measurement": "kcat as percentage of that for I-Tyr", "setting": "[2]; set by detection limit of deiodinated product HPPA", "result": "≤ 0.015", "unit": "%"}]}, {"molecule": "B1", "values": [{"measurement": "Km", "setting": "Catalytic deiodination [12]", "result": "7900 ± 4000", "unit": "µM"}, {"measurement": "kcat", "setting": "Catalytic deiodination [12]", "result": "0.027 ± 0.01", "unit": "s⁻¹"}, {"measurement": "kcat/Km", "setting": "Catalytic deiodination [12]", "result": "3.4 ± 1", "unit": "M⁻¹ s⁻¹"}, {"measurement": "Km", "setting": "Catalytic deiodination [13]", "result": "270 ± 30", "unit": "µM"}, {"measurement": "kcat", "setting": "Catalytic deiodination [13]", "result": "0.013 ± 0.001", "unit": "s⁻¹"}, {"measurement": "kcat/Km", "setting": "Catalytic deiodination [13]", "result": "47 ± 5", "unit": "M⁻¹ s⁻¹"}]}]}
